Assay results as given in ChEMBL document CHEMBL4513216, “Probing the Open Global Health Chemical Diversity Library for Multistage-Active Starting Points for Next-Generation Antimalarials” (ACS Infect Dis, 2020).

Test: Toxicity liver stage against HepG2, at 10uM
Format: cell-based
Design: test concentration 10 uM, cell line HepG2-A16-CD81EGFP
Conditions: human, HepG2-A16-CD81EGFP cells; read-out: INHIBITION
In short: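 Uninfected HepG2-A16-CD81EGFP cells, 3 × 10^3 per well, 1536-well, plated on prespotted compound at 10 μM final, parasite-free screening media added to match infected plates; puromycin 10 μM positive, DMSO 0.5% negative; run in parallel with 48 h PbLuc assay at 37 °C, 5% CO2; viability by CellTiter-Glo luminescence, normalized to controls.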

| SMILES | cytotoxicity at 10 µM |
| --- | --- |
| Cc1n[nH]c2c1C(c1cc(F)cc(F)c1)SCC(=O)N2 (stereo not given) | 2.03% |
| O=C(Nc1nc[nH]n1)c1cc(-c2ccc(F)cc2)n[nH]1 | -5.4% |
| COc1ccc2c(ccn2CC(=O)Nc2n[nH]c(CC(C)C)n2)c1 | -6.19% |
| Cn1nnc2c(N3CC(C(=O)NCc4ccccc4F)C3)ncnc21 | 0.447% |
| CCN1C(=O)C[C@@H]2[C@@H]1CCN2S(=O)(=O)c1ccccc1 | 2.55% |
| CN(C)c1cccc(C(=O)N2CCc3ccc(=O)[nH]c3CC2)c1 | 9.23% |
| CN(C)CCCNC(=O)c1ccc(Cl)cc1Cl | -21% |
| CN(C)CC1CSCCCN1C(=O)Nc1ccc(C(C)(C)C)cc1 (stereo not given) | 6.79% |
| CCN1C[C@H]2CCN(C(=O)NC3CCCC3)CC[C@H]2S1(=O)=O | -3.52% |
| CCO[C@@H]1CO[C@@]2(CCCN(C(=O)COc3ccccc3OC)C2)C1 | 3.51% |
| Cc1ncsc1CN1CC[C@H]2C[C@H](c3ccncn3)O[C@@H]2C1 | 4.87% |
| Cc1cc(NC(=O)Cn2ncc(Br)c2C)no1 | 4.12% |
| Cc1noc(C)c1S(=O)(=O)N(C)Cc1nn(C)c(Cl)c1Cl | -6.01% |
| CCN(CC)CCNC(=O)c1cc(C(C)C)nc(N2CCCC2)n1 | -2.44% |
| O=C(NCCc1cc(N2CCOCC2)nc(NC2CC2)n1)C1CCCO1 (stereo not given) | 2.61% |
| Cc1nonc1CNC(=O)C(C)Oc1ccccc1F (stereo not given) | 2.57% |
| CC(=O)N(C)Cc1cncc(C2CCCN2C2CCOCC2)n1 (stereo not given) | -5.34% |
| COCCC(=O)N1CCC(c2cc3ncc(C)nc3[nH]2)CC1 | -8.86% |
| COc1ccc(C(=O)N2C[C@@H](c3ccccc3)[C@@H]3NCCCC[C@@H]32)cc1 | -23.3% |
| COCCOCC(=O)N1C[C@@H]2CC[C@H](Oc3ccccc3F)[C@@H]2C1 | -1.96% |
| O=C(CCc1cccnc1)N1CCC(c2cnccn2)CC1 | -10.4% |
| CNCC(=O)N1CCCC(c2ccnc(Nc3cnccn3)n2)C1 (stereo not given) | -11.6% |

| SMILES | cytotoxicity at 10 µM |
| --- | --- |
| COc1ncccc1C(Cc1ccsc1)NC(=O)Cn1cccnc1=O (stereo not given) | -5.47% |
| CN(C)S(=O)(=O)N1CCCC(c2cccc(Cc3ccccc3F)n2)C1 (stereo not given) | 40.4% |
| Cc1ncc(CNC(=O)Cc2ccc(Cl)cc2)c(C2CCCN2C)n1 (stereo not given) | -0.696% |
| CCOc1ccc(C(=O)CC(SC2CCCCC2)C(=O)O)cc1 (stereo not given) | 6.73% |
| Cc1noc(OCc2csc(C)n2)n1 | -2.54% |
| Cc1csc(CNc2cnc3c(c2)c(C)nn3C)n1 | 0.739% |
| CS(=O)(=O)N1CCCN(CCCSCc2ccccc2)CC1 | -2.35% |
| Cc1nc(C(C)C)sc1C(C)N(C)C(=O)c1ccc(=O)n(C)c1 (stereo not given) | 1.46% |
| NC(=O)CC1CCN(Cc2ccccc2OCC(F)(F)F)CC1 | -0.535% |
| c1ccc2nc(N3CCCC3)c(NCc3nnc4n3CCC4)nc2c1 | 6.9% |
| COCCNC(=O)NC1CCN(c2cnn(C)c2)C1 (stereo not given) | 6% |
| CN(Cc1nccn1C)S(=O)(=O)N1CCCC1c1ccco1 (stereo not given) | 3.21% |
| O=C(c1cc2c([nH]c1=O)CCC2)N1CCCC1c1cccnc1 (stereo not given) | -5.79% |
| CSc1ccc(CNC2CCN(CCc3ccncc3)CC2)cc1 | -8.14% |
| CC(C)(C)C(=O)NCCNCc1ccc(Cl)c2cccnc12 | -11.4% |
| Cc1ccc(CNCCS(=O)(=O)N2CCOCC2)cc1C | 1.41% |
| Cc1nc(CNC(=O)[C@@H]2CCCN2C(=O)OC(C)(C)C)cs1 | -0.602% |
| Cc1nc(CNCC2CCCN2c2cccnn2)oc1C (stereo not given) | -3.31% |
| Cn1cc(NC(=O)NCc2ccsc2)ccc1=O | -10.2% |
| COC(=O)Cc1cccc(NC(=O)Cc2ccon2)c1 | -2.93% |
| CC1CCN(S(=O)(=O)N2CCn3cccc3C2C)CC1 (stereo not given) | -0.224% |
| CCc1ccsc1C(=O)N1CCN(C(=O)c2ccc(C)o2)CC1 | 6.98% |

| SMILES | cytotoxicity at 10 µM |
| --- | --- |
| CN(C)C(=O)Cc1ccccc1NCc1cccc(F)c1F | 9.03% |
| COc1cc(F)cc2sc(NC(=O)COCC3CCCO3)nc12 (stereo not given) | -5.07% |
| Cc1cc(C)c(CNc2ncnc3c2cnn3C)c(=O)[nH]1 | 8.63% |
| Cc1ccc(CCCC(=O)N2CCN(C3CCCN(C)C3)CC2)s1 (stereo not given) | 5.82% |
| CC(=O)c1c(F)cccc1NCC(O)c1ccc(F)c(F)c1 (stereo not given) | 13.3% |
| Cc1ccc2c(c1)C(NC1CCN(C)CC1)CCCO2 (stereo not given) | -8.2% |
| CC(O)CCN(C)c1nc2ccccc2c(=O)[nH]1 (stereo not given) | 12.6% |
| Cc1cc(C)c(C(=O)N2CCc3c(ncn3CCc3ccccc3)C2)[nH]1 | 7.13% |
| CCCn1nc(-c2nc(COC)no2)ccc1=O | -11.6% |
| Cc1cc(C)c(S(=O)(=O)Nc2ccccc2CC(F)(F)F)cc1C(=O)O | -1.47% |
| CNC(=O)Cc1noc(Cc2ccc3c(c2)CCCC3)n1 | -14.1% |
| Cn1cc(C(=O)N2CCOc3cc(F)ccc32)ccc1=O | -2.55% |
| O=C(c1ccc(F)c(F)c1)N1CCCC1CN1CCCC1 (stereo not given) | 2.92% |
| Cc1ccc(O)c(CNC2CCc3nc(C(C)C)nn3C2)n1 (stereo not given) | -8.54% |
| Cc1ncsc1C(=O)NCCOc1ncc(Cl)cc1Cl | 7.67% |
| Cc1noc([C@@H]2C[C@H]3OCC[C@H]3N(Cc3ccoc3)C2)n1 | -71.4% |
| COCC(=O)N1CCc2ncc(Cn3cncn3)n2CC1 | -81% |
| CN1CC(=O)N(c2ccsc2)CC12CCN(C(=O)c1ccc[nH]1)C2 (stereo not given) | -71.8% |
| Oc1cccc2ccc(CN3CCC4(CCNCC4)C3)nc12 | -6.19% |
| Cc1cc(CN(C)C(=O)c2cccc(CCC(C)(C)O)c2)no1 | -2.02% |
| COc1ccc(Cc2ncc3c(n2)CN(C(=O)CO)C3)cc1 | 0.624% |
| COc1cc(Cl)cc(CN2CCCC(N3CCOCC3)C2)c1OC (stereo not given) | 0.944% |

| SMILES | cytotoxicity at 10 µM |
| --- | --- |
| O=C(c1ccc(C(F)(F)F)cc1)N1C[C@@H](CN2CCCCC2)[C@@H](CO)C1 | 0.313% |
| COC1CCN(S(=O)(=O)N2CCCC(c3cccc(C(=O)O)c3)C2)CC1 (stereo not given) | 1.83% |
| CCn1nc(C)c(CNC(=O)C2COc3ccccc3C2)c1C (stereo not given) | 9.39% |
| CCc1ccc(CN2CCN(Cc3ncc[nH]3)[C@H]3CS(=O)(=O)C[C@H]32)nc1 | -0.235% |
| Cc1nnc(CN2CCOC(c3ccc(Cl)c(Cl)c3)C2)o1 (stereo not given) | -1.11% |
| COCc1nc(CNC(=O)c2cc(C)c(C)[nH]c2=O)no1 | 4.19% |
| CCNC(=O)[C@@H]1C[C@@H](NC(=O)c2ccc(C)cc2O)CN1CCCSC | -125% |
| O=C(c1ccc(S(=O)(=O)N2CCSCC2)cc1)N1CCC(O)C1 (stereo not given) | 4.91% |
| Cc1cc(C)c2ncn(CC(C)(C)CO)c(=O)c2c1 | 15.4% |
| Cc1nc(CNC(=O)c2cc(COc3ccccc3)[nH]n2)n[nH]1 | 8.52% |
| CN(C)CCNc1cc(-c2ccccc2C(N)=O)c2cc[nH]c2n1 | 0.343% |
| CSc1ccc(CN(CCO)C(=O)CCOc2ccccc2)cc1 | 2.08% |
| O=c1[nH]c(COc2cccc(F)c2)nc2c1CCNC2 | 10.1% |
| O=C(CN1CCN(CC2CCOc3ccccc3C2)CC1)N1CCCC1 (stereo not given) | -4.02% |
| CCc1nc(C)c(C(=O)N(C)Cc2cnn(-c3cccc(OC)c3)c2)s1 | 11.7% |
| COCc1cn(CC2CCN(Cc3c(C)[nH]c4ccccc34)CC2)nn1 | -5.36% |
| Cc1ccc2nc(C3CCCN3Cc3cccc(CCN)c3)[nH]c2c1 (stereo not given) | -7.01% |
| O=C(c1ccccc1)N1CCN(CC2CCOc3ccccc3C2)CC1 (stereo not given) | -0.966% |
| Cc1cc(-c2nn3c(C)nnc3s2)n[nH]1 | 6.52% |
| O=C(Nc1cnc2n1CCCC2)C1CCCN1C1CCNCC1 (stereo not given) | 11.6% |
| CCOc1ccc(CCCC(=O)N2CC[C@H](NC(C)=O)C2)cc1C | -16% |
| CN(Cc1ccc(C(=O)Nc2sccc2C#N)cc1)Cc1ccno1 | -1.65% |

| SMILES | cytotoxicity at 10 µM |
| --- | --- |
| O=C(CCc1cc2n(n1)CCN(Cc1ncc[nH]1)C2)N1CCCC1 | -5.77% |
| CCC(NC(=O)c1c(C(=O)O)cnn1C)c1ccc(C)cc1C (stereo not given) | -7.58% |
| Cc1c2c(C(F)F)cc(SCC(=O)O)nc2nn1C | -9.38% |
| CCNC(=O)NC(=O)CN1CCC(c2cccc(F)c2)C1 (stereo not given) | -9.45% |
| NC(=O)C1CCN(C(=O)c2ccn(-c3ccc(F)cc3)n2)C1 (stereo not given) | -6.02% |
| c1ccc(Oc2cc(CNCC3CNc4ccnn4C3)ccn2)cc1 (stereo not given) | 3.1% |
| Cc1ccc([C@]2(O)CC[C@H]3CN(Cc4cccc(F)c4F)C[C@H]32)nc1 | -8.38% |
| Cc1cc(C[C@@H]2CCC[C@H]2NCc2cccc(F)c2F)on1 | -0.474% |
| COc1ccc(CN(Cc2cncn2C)CC2CCCO2)cc1OC (stereo not given) | -3.06% |
| Cc1cc(CN2CC[C@H]3[C@H]2CCN3S(C)(=O)=O)oc1C | -1.69% |
| Cc1ccc(CN2CCC[C@]3(C(=O)O)CN(c4ncccn4)C[C@@H]3C2)o1 | -11.3% |
| CC(C)N1[C@H](CN2CCCC2)C[C@@H]2CN(C(=O)c3ccoc3)CC[C@@H]21 | -135% |
| O=C(CN1CCC[C@H]1C(=O)O)NCCOc1cccc(Cl)c1 | -22.6% |
| CN(C)C(=O)COC[C@@]12CCC[C@@H]1CNC2 | 0.903% |
| COC1COC2(CCN(CC3CC3)CC2)C1 (stereo not given) | -103% |
| CC(C)C(=O)NC1COC2(CCN(Cc3cccnc3)CC2)C1 (stereo not given) | 2.11% |
| CCOC(=O)c1n[nH]cc1-c1cncn1CCCn1nc(C)cc1C | -2.73% |
| COCC1CN(Cc2c(C)noc2C)Cc2ccnn2C1 (stereo not given) | -89.3% |
| Cc1cccc(C(=O)N2CCc3ncnc(C4CCOC4)c3CC2)n1 (stereo not given) | -69.8% |
| Cc1ccc(C(=O)N2CC[C@@H](N(C)C)[C@@H]2Cc2cnn(C)c2)cn1 | -73.4% |
| Cn1cccc1C(=O)NCc1cn2c(n1)CN(Cc1cccnc1)CC2 | -113% |
| COc1ccc(CN2C[C@H]3CC[C@@H](C2)N(S(C)(=O)=O)C3)cc1 | -5.75% |
